Active and inactive are the calls of the source. The calls are words filed in the database; no cut-off is given here.
How the values were obtained:
[1] = system: Mus musculus; experiment: Antidiabetic activity in C57Bl/6 mouse assessed as reduction in blood glucose AUC at 30 mg/kg, po administered 30 mins prior glucose challenge by oral glucose tolerance test; format: functional, organism-based; parameters: dose 30 mg/kg
Summary of the method: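 Oral dose–response OGTT in C57Bl/6 mice at 3, 10 and 30 mg/kg; blood glucose area-under-curve assessed; significance versus vehicle by two-way ANOVA.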

[2] = molecular target: T1, Hexokinase-4 (Homo sapiens) (UniProt P35557); experiment: Activity of activated human recombinant Glucokinase assessed as maximum glucose phosphorylation measured over 5 mins by spectrophotometry relative to unactivated enzyme
T1 sequence (whole entry): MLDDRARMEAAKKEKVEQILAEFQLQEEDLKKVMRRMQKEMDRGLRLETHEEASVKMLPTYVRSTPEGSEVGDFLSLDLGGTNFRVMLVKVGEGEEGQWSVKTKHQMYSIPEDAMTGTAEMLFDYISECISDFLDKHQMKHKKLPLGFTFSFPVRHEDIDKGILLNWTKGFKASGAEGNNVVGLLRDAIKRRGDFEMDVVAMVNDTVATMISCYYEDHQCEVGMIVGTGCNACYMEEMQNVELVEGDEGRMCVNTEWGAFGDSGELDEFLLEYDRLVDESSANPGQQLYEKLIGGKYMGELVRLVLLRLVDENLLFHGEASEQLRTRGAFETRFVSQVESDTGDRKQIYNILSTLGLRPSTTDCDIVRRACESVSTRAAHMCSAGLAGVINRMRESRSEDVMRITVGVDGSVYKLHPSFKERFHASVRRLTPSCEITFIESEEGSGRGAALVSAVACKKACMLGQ
Summary of the method: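 Recombinant human GK; V_max is the maximal velocity of glucose phosphorylation by activated GK divided by that of unactivated GK; n = 2.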

[3] = system: Mus musculus; experiment: Antidiabetic activity in fasted ob/ob mouse assessed as reduction in blood glucose AUC compound administered orally 30 mins prior glucose challenge by oral glucose tolerance test relative to control; format: functional, organism-based
Summary of the method: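 OGTT in fasted ob/ob mice with oral doses of 0.3, 1, 3 and 10 mg/kg; blood glucose AUC compared to vehicle by two-way ANOVA.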

Row | SMILES | Ratio [2] | also measured
1 | CCn1nccc1Oc1cc(CC2CCOCC2)cnc1NC(=O)NC | 0.8 | Activity [1]: Active
2 | CCn1nccc1Oc1cc(C[C@H]2C[C@@H](O)C2)cnc1NC(=O)NC | 0.88 | 
3 | CCc1ncccc1Oc1cc(CC2CCOCC2)cnc1NC(=O)NC | 0.75 | 
4 | CCn1nccc1Oc1cc(C[C@H]2CC[C@@](C)(O)CC2)cnc1NC(=O)NC | 0.82 | 
5 | CCn1nccc1Oc1cc(CN2CCOCC2)cnc1NC(=O)NC | 0.78 | 
6 | CCn1nccc1Oc1cc(C[C@H]2C[C@](C)(O)C2)cnc1NC(=O)NC |  | Activity [3]: Dose-dependent effect
7 | CCn1nccc1Oc1cc(C[C@H]2CC[C@@H](O)CC2)cnc1NC(=O)NC | 0.66 | 
8 | CCc1ncccc1Oc1cc(CCCC(C)(C)O)cnc1NC(=O)NC | 0.73 | 
9 | CCn1nc(COC)cc1Oc1cc(CC2CCOCC2)cnc1NC(=O)NC | 0.71 | 
10 | CCn1nccc1Oc1cc(CCCCOC)cnc1NC(=O)NC | 0.83 | 
11 | CCn1nccc1Oc1cc(C[C@H]2CC[C@](C)(O)CC2)cnc1NC(=O)NC | 0.71 | 
12 | CCn1nccc1Oc1cc(C[C@H]2CC[C@H](O)CC2)cnc1NC(=O)NC | 0.79 | 
13 | CCn1nccc1Oc1cc(C[C@@H]2CCO[C@@H](COC)C2)cnc1NC(=O)NC | 0.78 | 
14 | CNC(=O)Nc1ncc(CC2CCOCC2)cc1Oc1ccnn1C(C)C | 0.6 | 
15 | CCc1ncccc1Oc1cc(CC(C)C)cnc1NC(=O)NC | 0.82 | 
16 | CCc1ncccc1Oc1cc(CC2CCCCC2)cnc1NC(=O)NC | 0.73 | 
17 | CCn1nccc1Oc1cc(C[C@H]2C[C@@](C)(O)C2)cnc1NC(=O)NC | 0.8 | 
18 | CCOCCc1cnc(NC(=O)NC)c(Oc2cccnc2CC)c1 | 0.7 | 
19 | CCc1ncccc1Oc1cc(CCCCO)cnc1NC(=O)NC | 0.86 | 
20 | CCc1ncccc1Oc1cc(CCCCOC)cnc1NC(=O)NC | 0.74 | 
21 | CCn1nccc1Oc1cc(C(O)C2CCOCC2)cnc1NC(=O)NC (stereo unspecified) | 0.82 | 
22 | CCn1nccc1Oc1cc(C[C@H]2C[C@H](O)C2)cnc1NC(=O)NC | 0.96 | 
23 | CCn1nccc1Oc1cc(CCCC(C)(C)O)cnc1NC(=O)NC | 0.75 | 
24 | CCc1ncccc1Oc1cc(CCCOC)cnc1NC(=O)NC | 0.78 | 
25 | CCn1nccc1Oc1cc(C[C@H]2CCO[C@H](COC)C2)cnc1NC(=O)NC | 0.76 | 
